{"data": "Assay results gathered from unrelated publications", "target": "Carbonic anhydrase 1 (CA1, Homo sapiens, UniProt P00915)", "read-out": "enzyme activity", "action": "inhibitor", "note": "Compare with care: the assays were run in different laboratories."}
{"SMILES": "CC1(C(=O)Nc2nnc(S(N)(=O)=O)s2)CCC1", "test": "stopped-flow", "Ki [µM]": 0.334}
{"SMILES": "CN(C/C=C/C#CC(C)(C)C)Cc1cccc2ccccc12", "Ki [µM]": 20.6}
{"SMILES": "O=C(Oc1ccccc1)c1ccc(=O)oc1", "test": "stopped-flow", "Ki [µM]": "> 100"}
{"SMILES": "NS(=O)(=O)c1nnc(NC(=O)CN2CC3CCC2CC3)s1", "test": "stopped-flow", "Ki [µM]": 0.144}
{"SMILES": "COc1ccnc(C[S+]([O-])c2nc3ccc(OC(F)F)cc3[nH]2)c1OC (centres unmarked)", "Ki [µM]": 7.16}
{"SMILES": "CC1CCCC(C(=O)Nc2nnc(S(N)(=O)=O)s2)C1 (centres unmarked)", "test": "stopped-flow", "Ki [µM]": 0.0827}
{"SMILES": "O=C(OC1CCCCC1)c1ccc(=O)oc1", "test": "stopped-flow", "Ki [µM]": "> 100"}
{"SMILES": "CC[C@H]1OC(=O)[C@H](C)[C@@H](O[C@H]2C[C@@](C)(OC)[C@@H](O)[C@H](C)O2)[C@H](C)[C@@H](O[C@@H]2O[C@H](C)C[C@H](N(C)C)[C@H]2O)[C@](C)(O)C[C@@H](C)CN(C)[C@H](C)[C@@H](O)[C@]1(C)O", "Ki [µM]": 10.2}
{"SMILES": "O=C(OCc1cn(-c2ccc([N+](=O)[O-])cc2)nn1)c1ccc(=O)oc1", "test": "stopped-flow", "Ki [µM]": "> 100"}
{"SMILES": "CC(C(=O)Nc1nnc(S(N)(=O)=O)s1)C1CCCCC1 (centres unmarked)", "test": "stopped-flow", "Ki [µM]": 0.0475}
{"SMILES": "N#CSCCCCOc1ccc2c(-c3ccccc3)cc(=O)oc2c1", "test": "stopped-flow", "Ki [µM]": "> 100"}
{"SMILES": "COc1ccc(OC(=O)c2ccc(=O)oc2)cc1", "test": "stopped-flow", "Ki [µM]": "> 100"}
{"SMILES": "CC1CCC(CC(=O)Nc2nnc(S(N)(=O)=O)s2)CC1 (centres unmarked)", "test": "stopped-flow", "Ki [µM]": 0.0692}
{"SMILES": "CN1CCC(=C2c3ccccc3CC(=O)c3sccc32)CC1", "Ki [µM]": 6.98}
{"SMILES": "O=C(OCc1cn(-c2ccc(Cl)cc2)nn1)c1ccc(=O)oc1", "test": "stopped-flow", "Ki [µM]": "> 100"}
{"SMILES": "CC(C)[C@H](N)C(=O)OCCOCn1cnc2c(=O)[nH]c(N)nc21", "Ki [µM]": 8.7}
{"SMILES": "CC1CCCCC1OC(=O)c1ccc(=O)oc1 (centres unmarked)", "test": "stopped-flow", "Ki [µM]": "> 100"}
{"SMILES": "NS(=O)(=O)c1cnc(NC(=O)CCc2ccccc2)s1", "test": "stopped-flow", "Ki [µM]": 2.43}
{"SMILES": "OC(Cn1cncn1)(Cn1cncn1)c1ccc(F)cc1F", "Ki [µM]": 7.56}
{"SMILES": "Cc1c(Cl)c(=O)oc2cc(OCCCCSC#N)ccc12", "test": "stopped-flow", "Ki [µM]": "> 100"}
